Published values collected from several papers.
Lines come from different studies, so protocols differ. ≈ marks a conversion by molar mass, not a printed value.
Organism: Bacillus subtilis

CCCCCCCC/C=C\CCCCCCCC(=O)C(F)(F)P(=O)(O)O
MIC (microbial growth; ATCC23857): > 200 µg/mL

CCCCCCCCCCCCCCCc1cc(O)cc(O)c1
IC50 (microbial growth): 26.7 µM

CC1(C)S[C@@H]2[C@H](NC(=O)[C@H](N)c3ccccc3)C(=O)N2[C@H]1C(=O)O
inhibition zone (microbial growth; well diffusion; ATCC6633; 60000 µg/mL): 31 mm

CCCCCCCCCCCCCCCC(=O)CP(=O)(O)O
MIC (microbial growth; ATCC23857): 25 µg/mL (≈ 74.8 µM)

CC(C)CCCCCCCCCCCCc1cc(O)cc(O)c1
IC50 (microbial growth): 54.6 µM

Cc1c(NN=C(C#N)C2=NC(=O)CS2)c(=O)n(-c2ccccc2)n1C
MBC (microbial killing; broth dilution): 2 µg/mL

CC1C(=NOCc2cc(-c3ccc(Cl)cc3)no2)CC(c2ccccc2)OC1c1ccccc1 (stereo not shown)
MIC (microbial growth; broth dilution; MTCC121; 24 h): 12.5 µg/mL (≈ 26.4 µM)

O=C(CCCCC1CCCCC1)NP(=O)(O)O
MIC (microbial growth; ATCC23857): > 200 µg/mL

O=C(O)c1cn(C2CC2)c2cc(N3CCNCC3)c(F)cc2c1=O
MBC (microbial killing): 19 µM

CCC1C(=NOCc2cc(-c3ccc(Cl)cc3)no2)CC(c2ccccc2)OC1c1ccccc1 (stereo not shown)
MIC (microbial growth; broth dilution; MTCC121; 24 h): 12.5 µg/mL (≈ 25.7 µM)

CCC(CCCCCCCCCCc1cc(O)cc(O)c1)C(C)C (stereo not shown)
IC50 (microbial growth): 3.44 µM

CCCCCCCCCCCC(=O)OC[C@H]1O[C@@H](n2cc(C)c(=O)[nH]c2=O)C[C@@H]1O
MBC (microbial killing; broth dilution): 16 µg/mL

CCCCCCCCCCCCCCCC(=O)NS(=O)(=O)Oc1ccc(OC)cc1
MIC (microbial growth; ATCC23857): 3.12 µg/mL (≈ 7.06 µM)

CC(C)CCCCCCCCCCCCCCCc1cc(O)cc(O)c1
IC50 (microbial growth): 14.5 µM

CCCCCCCCCCCC(=O)NP(=O)(O)O
MIC (microbial growth; ATCC23857): > 200 µg/mL

CCCCCCCCCCCC(=O)OC[C@H]1O[C@@H](n2cc(C)c(=O)[nH]c2=O)C[C@@H]1OC(=O)c1ccc(C(C)(C)C)cc1
MBC (microbial killing; broth dilution): 16 µg/mL
